Experimental data of several laboratories.
Converted amounts (≈) assume the structure as drawn.

SMILES	organism	assay	test system	setting	endpoint	value
O=C(N/N=C/c1ccc([N+](=O)[O-])o1)c1ccc(O)cc1	Aliivibrio fischeri	microbial growth			MIC90	7.8 µg/mL (≈ 28.3 µM)
Nc1ccn([C@@H]2CS[C@H](CO)O2)c(=O)n1	Hepatitis B virus	viral replication, qPCR	HepG2.2.15	6 days	IC50	7370 nM
O=C(O)CCc1ccccc1Oc1ccc(-c2noc(-c3ccc(O)cc3)n2)cc1	Clostridioides difficile	microbial growth, broth dilution		48 h	MIC	4 µg/mL (≈ 9.94 µM)
CC1(C)OB(c2ccc(CNS(=O)(=O)c3cc(C(=O)Nc4cc(F)c(F)c(F)c4)ccc3F)cc2)OC1(C)C	Hepatitis B virus	viral replication, inhibitor, qPCR	HePAD38	6 days	EC50	490 nM
Cc1ccc(C)n1-c1ccc(-c2n[nH]c(=S)[nH]2)cc1	Saccharomyces cerevisiae	microbial growth, broth dilution	ATCC9763		MIC	> 500 µg/mL
COc1c(N2C[C@@H]3CCCN[C@@H]3C2)c(F)cc2c(=O)c(C(=O)O)cn(C3CC3)c12	Aliivibrio fischeri	microbial growth			MIC90	0.06 µg/mL (≈ 0.149 µM)
O=C(O)CNc1ccc(-c2nc(-c3ccc(Oc4ccccc4)cc3)no2)cc1	Clostridioides difficile	microbial growth, broth dilution		48 h	MIC	13 µg/mL (≈ 33.6 µM)
Cc1ccc(C)n1-c1ccc(-c2nnc(-c3ccccc3[N+](=O)[O-])[nH]2)cc1	Saccharomyces cerevisiae	microbial growth, broth dilution	ATCC9763		MIC	31.2 µg/mL (≈ 87 µM)
Cl.NCCc1ccccc1Oc1ccc(-c2noc(-c3ccc(O)cc3)n2)cc1	Clostridioides difficile	microbial growth, broth dilution		48 h	MIC	8 µg/mL
O=C(Nc1cc(F)c(F)c(F)c1)c1ccc(F)c(S(=O)(=O)NCc2ccc(B(O)O)cc2)c1	Hepatitis B virus	viral replication, inhibitor, qPCR	HePAD38	6 days	EC50	380 nM
